Compound activity: PubChem, several laboratories
Hits are enriched below; roughly 2.6% of the tested compounds scored in any of these assays.
PAD4 FP inh: inhibitors of human PAD4; Q9UM07; 0.41% of 330,000 active; recombinant PAD4, RCA probe fluorescence polarization; inhibition, % at 6.36 µM; AID 485272;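 active means percent inhibition above a cutoff equal to the mean of all tested compounds plus 3 SD, cut at about 15% in these data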;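 further: 0% = PAD4 with RCA probe and DMSO and 100% = probe without PAD4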
GSTO1 inh: blocks human GSTO1 in RBBP9 counter-screen; P78417; recombinant GSTO1, activity-based probe fluorescence polarization; 1.1% of 300,000 active; inhibition, % at 5.96 µM;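 active means inhibition above the campaign mean inhibition plus 3 SD, cut at about 35% in these data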;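 further: 0% = GSTO1-1 with DMSO and 100% = wells lacking GSTO1-1 enzyme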
Target sequence (P78417 whole entry, looked up): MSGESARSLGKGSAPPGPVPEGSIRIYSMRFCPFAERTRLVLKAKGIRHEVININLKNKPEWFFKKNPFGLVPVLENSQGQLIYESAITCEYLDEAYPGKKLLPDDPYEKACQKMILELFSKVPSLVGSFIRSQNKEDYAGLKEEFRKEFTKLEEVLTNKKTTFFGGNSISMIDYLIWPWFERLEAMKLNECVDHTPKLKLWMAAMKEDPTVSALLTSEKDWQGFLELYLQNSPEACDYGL
TDP2 inh: TDP2 (human) inhibition, absorbance primary screen | O95551 | recombinant TDP2, T5PNP hydrolysis, p-nitrophenol absorbance 415 nm | inhibition, % at 12.8 µM | 0.34% of 370,000 active | AID 720702;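 active means inhibition above the mean of all tested compounds plus 3 SD, set per campaign, cut at about 25% in these data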;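 further: 0% = DMSO with enzyme and 100% = buffer with substrate but no TDP2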
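Test system: human TDP2 enzyme; Input: 120 nM TDP2 per well; Buffer or medium: Mg2+-containing Tris-HCl buffer, pH 7.5; Reagent: 5 mM T5PNP; Dosing: 12.8 µM single point, 1% DMSO; Incubation: reaction 2 h, 37 °C; Detection: p-Nitrophenol epi absorbance; Read-out: % inhibition relative to enzyme-containing and enzyme-free wells; Replicates: single well per compound.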
PRMT1 inh: blocks human protein arginine methyltransferase 1; Q99873; inhibition, % at 2.79 µM; 1.3% of 370,000 active; recombinant PRMT1, activity-based probe fluorescence polarization;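 active means inhibition above about 21% made by adding two undisclosed values, limit read from the data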
Target sequence (Q99873 whole entry, looked up): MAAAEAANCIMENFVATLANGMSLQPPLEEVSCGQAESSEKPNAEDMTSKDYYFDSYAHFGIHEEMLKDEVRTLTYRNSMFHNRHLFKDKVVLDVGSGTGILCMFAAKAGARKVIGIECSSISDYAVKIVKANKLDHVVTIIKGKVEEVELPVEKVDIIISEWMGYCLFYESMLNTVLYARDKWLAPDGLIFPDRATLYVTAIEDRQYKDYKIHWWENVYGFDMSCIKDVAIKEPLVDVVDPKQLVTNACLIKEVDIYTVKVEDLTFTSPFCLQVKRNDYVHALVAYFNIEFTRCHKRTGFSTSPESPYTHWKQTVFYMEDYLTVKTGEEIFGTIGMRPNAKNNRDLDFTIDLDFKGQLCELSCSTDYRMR
Apaf-1 inh: human Apaf-1 inhibition; inhibition, % at 20 µM; O14727; 0.71% of 330,000 active; reconstituted apoptosome caspase-3 activity, DEVD-Rh110 fluorescence; AID 489030; active means inhibition of at least 40% at 20 µM;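 further: plate controls were DMSO wells for no effect and DEVD-CHO caspase inhibitor wells for full effect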
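Assay system – apoptosome proteins · Medium – Hepes buffer, pH 7.5 · Also added – cytochrome c with DEVD-Rh110 · Timing – 30 min compound preincubation, 50 min activation, room temperature · Detection – Rh110 fluorescence, excitation 480 nm, emission 540 nm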
PRMT1 inh conf: confirmation of human PRMT1 inhibitors. inhibition, % at 2.79 µM. recombinant His-PRMT1, activity-based probe fluorescence polarization. 42% of 3,300 active. shares compounds with PRMT1 inh;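 active means mean inhibition across replicates above the hit cutoff derived for the earlier primary screen, cut at about 22% in these data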
* = called active by the depositor; nt = not tested or not shown.

SMILES	PAD4 FP inh	GSTO1 inh	TDP2 inh	PRMT1 inh	Apaf-1 inh	PRMT1 inh conf
CSc1nnc(-c2ccccc2)c(-c2ccccc2)n1	-2.8	1.9	-14.6	-0.1	-1.8	nt
COC(=O)C1CN(Cc2ccc(F)cc2)CCS(=O)(=O)N1Cc1cn(Cc2ccc(C)cc2)nn1 (centres undefined)	nt	nt	-1.5	-0.3	nt	nt
COc1ccc(-c2sc3cc(OC)ccc3c2-c2ccc(OCCN3CCCCC3)cc2)cc1	nt	nt	-1.8	-1.3	nt	nt
COc1ccc(OC)c(-c2c3c([nH]c(=S)c2C#N)CCCC3)c1	1.6	1.3	6.0	9.4	-5.0	nt
COC(=O)[C@]12C[C@H](CC(=O)NCCCN3CCCC3=O)C(=O)N(Cc3ccc(Cl)cc3Cl)C1=C[C@H](C1CCCC1)O[C@@H]2C	nt	nt	-4.7	3.8	nt	nt
CCN(CC)CCn1c2ccccc2c2n[nH]c(=S)nc21	-1.0	5.2	2.4	85.2*	-5.3	57.6*
CCn1cnnc1SCC(=O)NCC1COc2ccccc2O1 (centres undefined)	-3.8	nt	-7.5	-2.0	1.6	nt
CSCC(C)N1CCC(n2nccc2NC(=O)CCCc2ccccc2)CC1 (centres undefined)	-4.2	1.8	-7.8	30.5*	-1.6	23.9*
COC(=O)[C@@]1(Sc2ccc(C)cc2)CC(=O)N(C(=O)C2CC2)[C@@H]1c1ccccc1	nt	nt	3.5	55.4*	nt	58.4*
C[C@H]1[C@H](NC(=O)c2ccc(C(F)(F)F)cc2)CC[C@@]23CCCN2C(=O)CCC[C@@H]13	nt	nt	-9.2	53.5*	nt	-0.1
CCOc1ccc(C(=O)NCC(c2cccs2)N(C)C)cc1OCC (centres undefined)	-2.1	2.3	5.9	-1.3	1.2	nt
CCOC(=O)C1=NOC(C(=O)NCCO)(C(=O)C2CC2)C1 (centres undefined)	nt	nt	-4.7	5.3	nt	nt
CC(COc1cccc(OC(F)(F)F)c1)CN1CCC(C(O)(c2ccccc2)c2ccccc2)CC1 (centres undefined)	nt	nt	-13.1	1.1	nt	nt
NC(=O)C1CCN(C2CC(=O)N(c3ccc(F)c(Cl)c3)C2=O)CC1 (centres undefined)	3.4	1.8	8.0	29.9*	-5.4	9.2
COc1ccc2c(-c3ccc(OCCN4CCOCC4)cc3)c(-c3ccccc3OC)sc2c1	3.8	nt	nt	nt	29.0	nt
CCCS(=O)(=O)c1c(S(=O)(=O)CCC)c2c(N)cccn2c1C(=O)c1ccc(F)cc1	-3.8	-7.9	0.7	25.6*	9.3	6.8
Cc1ccc2cc(CN(Cc3ccco3)C(=O)c3cccs3)c(=O)[nH]c2c1	-7.2	-15.2	-7.0	29.6*	14.9	2.1
N#Cc1ccc(CCc2ccccc2)[nH]c1=O	nt	nt	7.8	-2.2	nt	nt
COc1ccc(CNS(=O)(=O)c2ccc(F)c(C(=O)Nc3ccccc3OC)c2)cc1	-3.5	1.7	0.6	4.1	7.9	nt
Cc1ccc(Cn2c(SCCN3CCCCC3)nc3c2c(=O)[nH]c(=O)n3C)cc1	-2.3	10.2	2.4	33.1*	10.7	46.0*
CC(C)[C@H](NC(=O)OC(C)(C)C)c1nnc(S(=O)(=O)Cc2c(F)cccc2Cl)o1	-0.5	-8.9	2.7	30.1*	2.2	20.6
Cc1nnc(SCC2=C(C(=O)O)N3C(=O)C(NC(=O)c4cccc(F)c4F)C3SC2)s1 (centres undefined)	-5.7	-6.0	-7.7	59.2*	-12.8	29.2*
CC[C@@]1(c2ccc(C)cc2)C(=O)N(C(=O)OC)N1C(=O)OC	nt	nt	0.1	2.0	nt	nt
NC(=O)C1CCN(C2CC(=O)N(c3cccc(F)c3)C2=O)CC1 (centres undefined)	4.2	9.4	-3.8	28.6*	-18.1	1.9
CCC1=NN2C(=N)/C(=C\c3ccc(SCc4ccco4)o3)C(=O)N=C2S1	-96.6	-46.0	6.0	38.8*	5.9	14.7
SMILES	PAD4 FP inh	GSTO1 inh	TDP2 inh	PRMT1 inh	Apaf-1 inh	PRMT1 inh conf
S=c1nccc(-c2cccs2)[nH]1	4.2	-2.7	-13.8	49.1*	-6.7	21.9*
Cc1ccc(C(=S)N2CCN(Cc3ccccc3)CC2)s1	-1.5	-1.5	5.5	42.1*	4.8	52.9*
CC(=O)N1CCN(c2cc(-c3ccco3)nc3cc(-c4ccccc4)nn23)CC1	nt	nt	4.5	51.3*	nt	7.5
COc1cccc(-c2nnc(SCc3cc(C)ccc3C)n2Cc2ccco2)c1	nt	nt	-7.0	5.8	nt	nt
S=C(c1ccc(Br)cc1)N1CCN(Cc2ccccc2)CC1	-0.1	4.2	-3.0	63.7*	18.5	76.5*
COC(=O)c1ccc2nc(-c3ccco3)c(Cc3ccccc3C(F)(F)F)n2c1	nt	nt	-1.6	33.8*	nt	16.4
C#CCN(C1CC1)S(=O)(=O)c1ccccc1Br	nt	nt	6.1	-4.1	nt	nt
Cc1ccccc1CSCC1Nc2ccc(C(=O)NCCc3ccccc3)cc2NC1=O (centres undefined)	nt	nt	-3.1	49.2*	nt	65.0*
CCOC(=O)c1ccc(N2C(=O)CC(SCC(=O)Nc3ccc(S(N)(=O)=O)cc3)C2=O)cc1 (centres undefined)	1.2	2.1	0.2	82.1*	-5.9	83.0*
CCc1cc2c(=O)n(Cc3ccco3)c(SCc3c(C)noc3C)nc2s1	-1.0	-1.6	-0.4	52.7*	25.6	7.5
O=C(O)CN1C(=O)C2C3CC(C2C1=O)C1C(c2ccccc2)c2sc(=O)[nH]c2SC31 (centres undefined)	1.1	0.0	19.4	28.9*	-6.1	28.6*
CC(C)C[C@@H](CN1CCC[C@H]1CN1C(=O)C(=O)NC[C@@H]1Cc1ccccc1)N1C[C@H](Cc2ccc(O)cc2)N(CC2CCCCCC2)C(=O)C1=O	nt	nt	-6.1	-2.2	nt	nt
O=C1/C(=C/c2ccco2)SC(=S)N1c1cccnc1	nt	nt	3.7	46.1*	nt	19.9
CCCCn1c(N)c(N(CCC(C)C)C(=O)CSc2nc3ccccc3n2C)c(=O)[nH]c1=O	nt	nt	17.1	26.7*	nt	18.7
CN(CC(=O)Nc1ccccc1Cl)C(=O)COC(=O)c1cccs1	4.1	nt	3.5	-5.7	-9.7	nt
COc1cc(NC(=O)CCl)ccc(=O)c1	nt	nt	4.7	1.8	nt	nt
COC(=O)[C@]12CCCCC=C1N(Cc1ccc(OC)cc1)C(=O)[C@@H]2CC(=O)NCCC(C)C	nt	nt	-8.0	-3.0	nt	nt
Clc1cccc(CSc2ncnc3sc4c(c23)CCCC4)c1	nt	nt	0.0	-1.4	nt	nt
O=C(O)CCC(=O)Nc1sc2c(c1C(=O)Nc1ccccc1)CCCCC2	-0.3	15.6	1.6	37.5*	1.5	5.2
Cc1ccc(CN(C)C(=O)c2cccc(S(=O)(=O)N3CCCC3)c2)o1	1.7	nt	-4.4	3.2	-7.2	nt
COc1ccc(-c2cc3nc(-c4ccccc4)cc(N4CCN(C(C)=O)CC4)n3n2)cc1	nt	nt	-4.6	-3.1	nt	nt
Oc1ccc(N2CCN(c3ncnc4sc(-c5ccccc5)cc34)CC2)cc1	nt	nt	-19.4	32.4*	nt	14.8
